Assay outcomes (PubChem BioAssay)
The list is not random: actives were taken first. Their share in the collection is about 2.9%.
HTR1A agonist = 5-HT1a (human) receptor agonism. activation, % at 10 µM. CHO 5-HT1a Ga15 NFAT-bla reporter, FRET ratio; 0% basal, 100% maximal reference agonist. 65,000 tested, 0.56% active. P08908. AID 567;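 active = activation above the screen-wide mean activation plus 3 SD, cut at about 19% in these data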
HTR1E antagonist = blocks the human 5-HT1E serotonin receptor; P28566; CHO 5-HT1E Ga15 NFAT-bla reporter, FRET, antagonist; inhibition, % at 6 µM; 65,000 tested, 0.99% active; AID 571;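 active = inhibition above a set limit, the mean inhibition across every tested compound plus 3 SD, cut at about 29% in these data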;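 note: signal is the 460 over 535 nm emission ratio of beta-lactamase substrate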
S1P1 ag pot = agonists and agonism potentiators of human S1P1 receptor. P21453. S1P1 CRE-bla cells, forskolin, beta-lactamase FRET, potentiator mode; S1P1 agonist co-added at EC20, 2 nM; 100% = saturating reference agonist, 0% = basal. activation, % at 9.5 µM. 56,000 tested, 0.57% active. AID 449;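 active = activation above a cutoff set at the mean activation of all tested compounds plus 3 SD, cut at about 54% in these data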;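 note: forskolin at 4 µM as EC80 and the EC20 agonist is SEW2871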
5-HT1A blocker = 5-HT1a (human) receptor antagonism. P08908. CHO 5-HT1a Ga15 NFAT-bla reporter, antagonist mode. inhibition, % at 10 µM. 62,000 tested, 0.68% active. AID 612;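 active = inhibition above the mean of all tested compounds plus 3 SD, cut at about 43% in these data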;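 note: receptor stimulated by 5-CT agonist at 100 nM near EC80; beta-lactamase reporter measured by ratiometric fluorescence of a cleavable substrate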
S1P3 agonist = S1P3 (human) receptor agonism; Q99500; S1P3 NFAT-BLA reporter cells, FRET ratio; relative to 1 µM S1P, basal subtracted; activation, % at 4.5 µM; 60,000 tested, 0.1% active;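 active = activation above the screen-wide mean plus 3 SD, cut at about 4.5% in these data, passing the limit was not always enough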
Target sequence (Q99500 whole entry, looked up): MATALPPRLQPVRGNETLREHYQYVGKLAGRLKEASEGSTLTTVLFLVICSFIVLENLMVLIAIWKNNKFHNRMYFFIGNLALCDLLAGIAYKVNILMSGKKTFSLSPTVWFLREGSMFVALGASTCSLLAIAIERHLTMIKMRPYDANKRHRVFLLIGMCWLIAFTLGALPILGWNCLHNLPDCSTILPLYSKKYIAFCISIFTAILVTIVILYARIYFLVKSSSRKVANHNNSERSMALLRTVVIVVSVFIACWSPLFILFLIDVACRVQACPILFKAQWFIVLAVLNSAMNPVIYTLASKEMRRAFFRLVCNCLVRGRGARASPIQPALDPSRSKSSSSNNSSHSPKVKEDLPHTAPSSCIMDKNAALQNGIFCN
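material = human S1P3 NFAT-BLA reporter CHO cells | schedule = 4 h compound at 37 °C, 2 h substrate at RT | measured by = fluorescent BLA substrate, ex 405 nm, em 460/535 nm ratio | controls = 1 µM S1P reference | replication = primary once, confirmation triplicate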
5HT1E ag = activates the human 5-HT1E serotonin receptor | AID 574 | 65,000 tested, 0.69% active | P28566 | CHO 5-HT1E Ga15 NFAT-bla reporter, FRET; 0% DMSO wells, 100% control agonist wells | activation, % at 6 µM;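 active = activation above a set limit, the screen-wide mean activation plus 3 SD, cut at about 8.5% in these data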
Large screens that a line does not name were inactive.

O=C(Nc1ccccc1)N1CCN(c2nc3ccccc3s2)CC1	5HT1E ag 11.9
CCCc1ccc(Oc2c(-c3ccc(O)c(C)c3O)n[nH]c2C)cc1	5-HT1A blocker 55.9
CCOCCCNC(=O)C1CCCCN1S(=O)(=O)c1ccc(F)cc1 (stereo not drawn)	none
CCCN(CCC)C(=O)c1c(C)[nH]c(C(=O)OCC)c1C	none
CSc1cccc(NC(=O)COc2ccccc2)c1	none (no result: S1P1 ag pot)
CCCCNC(=O)CCCCCNS(=O)(=O)c1ccc(OC)cc1	none
O=C(Nc1ccc(Oc2ccc(NC(=O)c3ccco3)c(NC(=O)c3ccco3)c2)cc1)c1ccco1	5-HT1A blocker 59
COc1cccc(NC(=O)COc2ccc(N3CC(C(=O)NCC(C)C)CC3=O)cc2)c1 (stereo not drawn)	none
CCCCCCNc1cc2n(c(=O)n1)CCc1cc(OC)c(OC)cc1-2	HTR1E antagonist 39.1
CCOC(=O)c1ccc(NC(=O)c2nccnc2C(=O)O)cc1	none
COc1ccc(Cl)cc1Nc1nc(N2CCCC2)nc(N2CCCC2)n1	none
COc1ccc(C2=Nn3c(nnc3-c3ccc(OC)cc3)SC2)cc1	HTR1E antagonist 79, 5-HT1A blocker 43
COc1ccc(-c2cc(C(=O)NC3CCCC3)no2)cc1OC	S1P1 ag pot 74
Cc1ccc2c(c1)C1OCCC1C1N2C(=O)C2C(C(=O)O)C3C=CC21O3 (stereo not drawn)	HTR1A agonist 20.5
CC(C)OCCCNC(=O)Cn1nc(-c2ccccc2)ccc1=O	none
Cn1c(=O)c2c(nc(CN3CCN(C(=O)c4ccco4)CC3)n2Cc2ccccc2F)n(C)c1=O	none
O=C(CSc1nnc(-c2ccco2)o1)NC1CC2CCC1C2 (stereo not drawn)	none (no result: S1P1 ag pot)
O=C(Nc1ccc(-c2noc(CCc3ccccc3)n2)cc1)c1cccnc1	S1P1 ag pot 93.7
Cc1ccc(-c2csc3ncnc(-n4nc(C)cc4N)c23)cc1	5HT1E ag 8.7
Cc1ccc(S(=O)(=O)C(C#N)c2nc3ccccc3nc2N2CCCCC2)cc1 (stereo not drawn)	none (no result: S1P1 ag pot, S1P3 agonist)
COC(=O)c1cc2ccsc2n1CC(=O)Nc1cc(Cl)ccc1OC	5-HT1A blocker 52
O=S(=O)(NCCCN1CCN(c2ccccc2F)CC1)c1cccc2cccnc12	5HT1E ag 9.1
CN1/C(=C\C(=O)c2ccco2)C(C)(C)c2ccccc21	none
O=CN1CCN(C(C(=O)NC2CCCC2)c2ccc(Cl)cc2)CC1 (stereo not drawn)	none (no result: S1P1 ag pot, S1P3 agonist)
O=C(Nc1ccc2c(c1)OCCO2)C1CCCN1S(=O)(=O)c1cccc2cccnc12 (stereo not drawn)	HTR1A agonist 75
Cc1cccc(NC(=O)C2CCCN(C(=O)Nc3ccccc3)C2)c1C (stereo not drawn)	5HT1E ag 88
COc1ccccc1Nc1nc(N)nc(CSc2ncccn2)n1	none
O=c1cc(CN2CCN(C/C=C/c3ccccc3)CC2)c2cc(O)ccc2o1	5-HT1A blocker 44.0
CCCc1ccc(Oc2cn[nH]c2-c2ccc(O)cc2O)cc1	S1P1 ag pot 74
Cn1c(SCC(=O)NCc2ccc3c(c2)OCO3)nc2scc(-c3cccs3)c2c1=O	none
Clc1ccccc1C1=Nn2c(nnc2-c2ccncc2)SC1	S1P1 ag pot 75
O=C(CCCN1Cc2ccccc2C1)c1ccc(F)cc1	HTR1A agonist 22
Cc1ccc(CCNC(=O)C2CCC(=O)N2C2CCCC2)cc1 (stereo not drawn)	none
Cc1cccc(OCCCCc2c(C)n[nH]c2C)c1C	S1P1 ag pot 112.4
CCOC(=O)c1nc(S(C)(=O)=O)ncc1Cl	HTR1E antagonist 75, 5-HT1A blocker 86
C=CCn1c(CCC(=O)O)ccc1-c1ccccc1	none
C#CC(C)(CC)NC(=O)Cn1nnc(-c2ccc(S(C)(=O)=O)cc2)n1 (stereo not drawn)	none
O=C(Cc1ccccc1)Nc1ccc(NC(=O)c2ccco2)nc1	none
CC(C)(C)NC(=O)CSc1nnc(C2CC2)n1Cc1ccccc1	none
CC1c2nc3ccccc3n2C(CC(=O)NCc2ccccn2)C(=O)N1Cc1ccccc1 (stereo not drawn)	none
CS(=O)(=O)N(CCc1ccccc1)CC(=O)N1CCc2ccccc2C1	none
O=S(=O)(NCc1cn2ccsc2n1)c1ccc(Oc2ccccc2)cc1	S1P1 ag pot 84
CCOC(=O)Cn1c(C)nc2ccccc21	none (no result: S1P1 ag pot)
CCN(CC)c1ccc2cc(-c3nc4ccccc4n3C)c(=O)oc2c1	HTR1E antagonist 82, 5-HT1A blocker 54
O=C(Nc1cccc(C(F)(F)F)c1)N1CCC(c2nc(-c3ccc(F)cc3)no2)CC1	S1P1 ag pot 58.3
CCn1c2ccccc2c2nc3ccccc3nc21	HTR1E antagonist 32
Cc1cc2c(cc(C(=O)OCC(=O)NCc3cccs3)n2C(C)C)o1	HTR1E antagonist 38.0
O=S(CCc1ccncc1)Cc1ccccc1 (stereo not drawn)	HTR1A agonist 40 (no result: 5-HT1A blocker)
CCNc1nc(NC(C)(C)C)nc(N(C#N)CC)n1	HTR1E antagonist 29
Cc1cc(NCCN2CCOCC2)n2nc(C)c(-c3ccccc3)c2n1	none
Nc1nonc1-c1nc2ccccc2n1CC(=O)N1CCCCC1	none
c1ccc2c(c1)CCN(c1ncnc3nc[nH]c13)C2	none
CCOC(=O)C1CCN(C(=O)c2cc3c(-c4ccc(OC)c(OC)c4)nn(C)c3s2)CC1	HTR1E antagonist 36
CCCCCCC(=O)c1c(C)[nH]c(C(=O)OCC)c1C	HTR1E antagonist 36
Cn1nc(CC(=O)Nc2ccc3c(c2)OCCO3)c2ccccc2c1=O	S1P1 ag pot 92
Cc1nnc(SCc2cn3ccsc3n2)n(N)c1=O	none
Cc1nc(SCc2nc3ccccc3[nH]2)c2oc3ccccc3c2n1	HTR1E antagonist 39.3
COc1ccc(-c2nc(-c3ccc(NC(=O)c4ccncc4)cc3)no2)cc1OC	HTR1E antagonist 29, S1P1 ag pot 123, 5-HT1A blocker 43
O=C(CCN1C(=O)C2C3C=CC(C3)C2C1=O)Nc1ccccn1 (stereo not drawn)	none (no result: S1P1 ag pot)
NC(=O)C1(N2CCCCC2)CCN(C(=O)NC2CCCCC2)CC1	none
O=C(CCCCCn1c(=O)[nH]c2ccccc2c1=O)NCCCN1CCN(c2ccccc2F)CC1	none
OCCN1CCN(CCCN2c3ccccc3Sc3ccc(C(F)(F)F)cc32)CC1	none (no result: 5-HT1A blocker)
Cc1ccccc1-n1c(=O)cc(N2CCN(Cc3ccccc3)CC2)[nH]c1=O	none
CC(C(=O)N(C1CC1)C1(C(=O)Nc2ccccc2)CCCC1)N1C(=O)c2ccccc2C1=O (stereo not drawn)	none
COc1ccc(CCNC(=O)C2CCCN(Cc3nc(-c4ccccc4C)oc3C)C2)cc1OC (stereo not drawn)	HTR1A agonist 33.1
